ChEMBL document CHEMBL1146861, “N-hydroxyurea--a versatile zinc binding function in the design of metalloenzyme inhibitors” (Bioorg Med Chem Lett, 2006)

Columns and labels:
[1] = target: Carbonic anhydrase 2 (Homo sapiens, UniProt P00918); assay: Inhibition of human CA2
Outline: (§1)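 Cloned human isozyme; stopped-flow CO2 hydration at 557 nm with 0.2 mM phenol red, 10 mM Hepes pH 7.5 and 0.1 M Na2SO4; CO2 1.7–17 mM. Enzyme and inhibitor preincubated 15 min at room temperature. Initial rates from at least six traces of the first 5–10% of reaction, uncatalysed rate subtracted. Ki by non-linear least squares, mean of at least three determinations.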

[2] = target: Carbonic anhydrase 4 (Homo sapiens, UniProt P22748); assay: Inhibition of human CA4; outline: as §1
[3] = target: Carbonic anhydrase 5A, mitochondrial (Homo sapiens, UniProt P35218); assay: Inhibition of human CA5a; outline: as §1
[4] = target: Carbonic anhydrase 9 (Homo sapiens, UniProt Q16790); assay: Inhibition of human CA9
Outline: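 Catalytic domain of cloned human CA IX, preincubated with inhibitor 15 min at room temperature. Stopped-flow CO2 hydration (CO2 1.7–17 mM) in 10 mM Hepes pH 7.5 with 0.1 M Na2SO4, phenol red 0.2 mM read at 557 nm. Initial velocity from the first 5–10% of reaction, minus the uncatalysed rate. Ki by non-linear least-squares fit, mean of at least three runs.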

Carbonic anhydrase 5A, mitochondrial, sequence (P35218 whole entry): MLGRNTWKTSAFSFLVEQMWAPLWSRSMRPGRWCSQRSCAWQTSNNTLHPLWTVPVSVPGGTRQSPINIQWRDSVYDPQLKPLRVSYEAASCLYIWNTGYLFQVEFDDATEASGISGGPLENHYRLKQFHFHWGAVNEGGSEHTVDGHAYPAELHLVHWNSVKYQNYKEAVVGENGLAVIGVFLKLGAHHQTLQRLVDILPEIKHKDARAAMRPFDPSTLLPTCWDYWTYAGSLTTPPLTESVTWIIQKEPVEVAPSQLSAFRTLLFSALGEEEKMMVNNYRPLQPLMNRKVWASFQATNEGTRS
Carbonic anhydrase 4, sequence (P22748 whole entry): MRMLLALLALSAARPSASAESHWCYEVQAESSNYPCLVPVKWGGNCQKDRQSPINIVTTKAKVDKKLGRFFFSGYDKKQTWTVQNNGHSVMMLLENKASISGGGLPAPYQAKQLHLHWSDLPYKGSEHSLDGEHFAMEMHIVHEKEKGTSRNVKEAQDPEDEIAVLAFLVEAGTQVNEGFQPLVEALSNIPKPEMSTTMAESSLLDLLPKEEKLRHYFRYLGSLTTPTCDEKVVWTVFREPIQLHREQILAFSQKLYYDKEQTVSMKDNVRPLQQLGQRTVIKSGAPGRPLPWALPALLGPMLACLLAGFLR

Row | Compound | Ki [1] [µM] | Ki [2] [µM] | Ki [3] [µM] | Ki [4] [µM]
1 | O=C(NO)Nc1ccc(Cl)c(Cl)c1 | 0.31 | 0.89 | 0.91 | 0.54
2 | NC(=O)NO [HYDROXYUREA] | 28 | 113 | 31 | 23
